From ChEMBL document CHEMBL4002602, “Design, Synthesis of Novel, Potent, Selective, Orally Bioavailable Adenosine A2A Receptor Antagonists and Their Biological Evaluation” (J Med Chem, 2017)
pKi: −log10 of the molar value. Converted amounts (≈) assume the structure as drawn.

Key:
[1] = target: T1, Adenosine receptor A1 (Homo sapiens) (UniProt P30542); test: Displacement of [3H]-DPCPX from human adenosine A1 receptor expressed in HEK293 cell membranes at 1 uM measured after 90 mins relative to control
T1 sequence (whole entry): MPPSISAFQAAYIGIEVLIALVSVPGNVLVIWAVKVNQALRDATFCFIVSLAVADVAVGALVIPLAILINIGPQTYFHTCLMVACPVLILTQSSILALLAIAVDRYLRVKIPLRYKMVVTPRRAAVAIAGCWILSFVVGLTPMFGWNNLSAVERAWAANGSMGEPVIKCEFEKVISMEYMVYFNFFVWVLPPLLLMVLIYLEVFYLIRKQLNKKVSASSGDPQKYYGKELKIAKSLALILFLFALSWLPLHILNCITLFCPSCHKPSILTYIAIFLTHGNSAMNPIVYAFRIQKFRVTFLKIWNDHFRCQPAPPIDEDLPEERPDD

[2] = Cmax in Wistar rat at 10 mg/kg administered via oral gavage by LC/MS/MS analysis; format: ADME, organism-based; design: dose 10 mg/kg, route oral; conditions: in vivo
Procedure, shortened: (§1)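 Fasted male Wistar rats given 10 mg/kg PO as a suspension in 1% Tween 80, 0.5% w/v NaCMC. Serial plasma sampling (K2EDTA) at 0.25–24 h, acetonitrile precipitation, LC/MS/MS. Non-compartmental analysis per animal; bioavailability calculated against the 3 mg/kg IV group; mean of n=4.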

[3] = AUC (0 to t) in Wistar rat at 3 mg/kg, iv by LC/MS/MS analysis; format: ADME, organism-based; conditions: in vivo
Procedure, shortened: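 Overnight-fasted male Wistar rats received a 3 mg/kg tail-vein solution (0.6 mg/mL, 5 mL/kg). Vehicle was 10% NMP with PEG300, Cremophor EL and/or HPβ-CD in 0.1 M acetate buffer, pH 4.2; co-solvents varied by compound. Serial K2EDTA blood samples (n=3/time point) taken 0.008–24 h. Plasma measured by LC/MS/MS; non-compartmental AUC0-t per animal.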

[4] = Tmax in Wistar rat at 10 mg/kg administered via oral gavage by LC/MS/MS analysis; format: ADME, organism-based; conditions: in vivo; procedure, shortened: as §1
Liver [5] = test: Metabolic stability in rat liver microsomes assessed as metabolic rate at 1 uM preincubated for 5 mins followed by addition of NADPH measured after 3 to 30 mins by LC-MS/MS analysis; format: ADME, microsome
[6] = Elimination half-life in Wistar rat at 3 mg/kg, iv by LC/MS/MS analysis; format: ADME, organism-based; conditions: in vivo, read-out: beta t1/2 (converted)
Procedure, shortened: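 Male Wistar rats (230 ± 15 g), fasted overnight, given 3 mg/kg IV via tail vein as a solution (0.6 mg/mL, 5 mL/kg) in NMP-based vehicles with acetate buffer pH 4.2. Serial plasma sampling (K2EDTA) from 0.008 to 24 h. Acetonitrile precipitation, then LC/MS/MS. Non-compartmental analysis per animal; mean of n=4.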

hERG (KCNH2) = hERG (KCNH2) (Homo sapiens, UniProt Q12809); test: Inhibition of [3H]-astemizole binding to human ERG at 30 uM after 2 hrs by liquid scintillation counting method relative to control; conditions: probe [3H]-astemizole
Chain of hERG (KCNH2) (Q12809 whole entry): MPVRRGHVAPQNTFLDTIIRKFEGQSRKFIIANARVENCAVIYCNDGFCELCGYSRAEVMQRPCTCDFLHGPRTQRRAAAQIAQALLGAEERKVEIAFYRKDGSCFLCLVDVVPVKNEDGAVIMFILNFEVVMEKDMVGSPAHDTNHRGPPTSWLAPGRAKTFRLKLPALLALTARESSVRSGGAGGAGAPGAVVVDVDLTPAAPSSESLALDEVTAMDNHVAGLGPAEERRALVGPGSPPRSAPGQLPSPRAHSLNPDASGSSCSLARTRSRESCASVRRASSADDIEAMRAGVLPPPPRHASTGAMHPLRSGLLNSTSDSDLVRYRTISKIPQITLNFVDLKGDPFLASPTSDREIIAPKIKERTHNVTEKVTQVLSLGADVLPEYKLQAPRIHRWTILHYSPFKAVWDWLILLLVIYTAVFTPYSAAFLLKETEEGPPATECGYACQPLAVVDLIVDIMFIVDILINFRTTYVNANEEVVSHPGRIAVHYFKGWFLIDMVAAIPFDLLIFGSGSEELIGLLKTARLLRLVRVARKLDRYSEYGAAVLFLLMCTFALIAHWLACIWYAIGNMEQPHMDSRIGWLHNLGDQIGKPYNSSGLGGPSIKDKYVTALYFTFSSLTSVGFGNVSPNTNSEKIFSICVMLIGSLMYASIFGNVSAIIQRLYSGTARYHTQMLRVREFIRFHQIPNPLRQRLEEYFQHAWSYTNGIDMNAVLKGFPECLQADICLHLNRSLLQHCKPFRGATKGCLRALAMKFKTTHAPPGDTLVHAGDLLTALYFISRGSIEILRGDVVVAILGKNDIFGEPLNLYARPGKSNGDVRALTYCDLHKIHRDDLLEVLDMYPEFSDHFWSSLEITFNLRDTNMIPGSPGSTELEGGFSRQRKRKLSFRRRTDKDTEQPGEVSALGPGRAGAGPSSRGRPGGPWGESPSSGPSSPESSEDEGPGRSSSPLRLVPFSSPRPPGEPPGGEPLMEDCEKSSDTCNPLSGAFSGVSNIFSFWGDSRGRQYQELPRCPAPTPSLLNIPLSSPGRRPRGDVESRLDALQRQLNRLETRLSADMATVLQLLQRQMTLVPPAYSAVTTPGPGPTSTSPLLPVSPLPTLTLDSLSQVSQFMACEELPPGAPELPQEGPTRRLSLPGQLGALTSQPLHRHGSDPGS

[7] = Equilibrium aqueous solubility of the compound at pH 2.1 after 4 hrs; format: physicochemical; conditions: aqueous medium
Cytochrome P450 2C9 = Cytochrome P450 2C9 (Homo sapiens, UniProt P11712); test: Inhibition of CYP2C9 in human liver microsomes at 5 to 25 uM using diclofenac as substrate preincubated for 5 mins with substrate followed by NADPH addition measured after 10 mins by LC-MS/MS analysis; format: ADME; conditions: microsomes, 10 min, 25 µM
Chain of Cytochrome P450 2C9 (P11712 whole entry): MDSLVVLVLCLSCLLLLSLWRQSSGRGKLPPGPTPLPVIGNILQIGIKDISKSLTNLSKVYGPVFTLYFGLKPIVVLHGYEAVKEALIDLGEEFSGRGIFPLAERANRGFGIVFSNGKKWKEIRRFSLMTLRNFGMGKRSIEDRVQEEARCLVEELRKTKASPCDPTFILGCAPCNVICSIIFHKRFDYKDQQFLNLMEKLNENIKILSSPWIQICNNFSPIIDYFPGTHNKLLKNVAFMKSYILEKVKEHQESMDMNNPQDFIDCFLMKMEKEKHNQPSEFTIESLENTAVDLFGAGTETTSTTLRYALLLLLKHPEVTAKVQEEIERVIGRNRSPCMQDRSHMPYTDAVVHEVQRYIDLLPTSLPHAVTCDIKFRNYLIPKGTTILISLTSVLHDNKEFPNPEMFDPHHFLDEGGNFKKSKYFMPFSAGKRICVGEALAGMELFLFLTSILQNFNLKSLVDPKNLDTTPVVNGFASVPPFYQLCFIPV

[8] = AUC (0 to t) in Wistar rat at 10 mg/kg administered via oral gavage by LC/MS/MS analysis; format: ADME, organism-based; conditions: in vivo
Procedure, shortened: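 Male Wistar rats (230 ± 15 g), fasted overnight with water available, given a single oral suspension in 1% Tween 80 and 0.5% NaCMC (1 mg/mL, 10 mL/kg). Serial blood sampling (n=3/time point) at 0.25–24 h into K2EDTA. Plasma proteins precipitated with acetonitrile, then LC/MS/MS. AUC0-t by non-compartmental analysis of individual animals.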

Liver [9] = test: Metabolic stability in human liver microsomes assessed as metabolic rate at 1 uM preincubated for 5 mins followed by addition of NADPH measured after 3 to 30 mins by LC-MS/MS analysis; format: ADME, microsome
[10] = target: T2, Adenosine receptor A3 (Homo sapiens) (UniProt P0DMS8); test: Displacement of [3H]-HEMADO from human adenosine A3 receptor expressed in HEK293 cell membranes at 1 uM measured after 90 mins relative to control
T2 sequence (whole entry): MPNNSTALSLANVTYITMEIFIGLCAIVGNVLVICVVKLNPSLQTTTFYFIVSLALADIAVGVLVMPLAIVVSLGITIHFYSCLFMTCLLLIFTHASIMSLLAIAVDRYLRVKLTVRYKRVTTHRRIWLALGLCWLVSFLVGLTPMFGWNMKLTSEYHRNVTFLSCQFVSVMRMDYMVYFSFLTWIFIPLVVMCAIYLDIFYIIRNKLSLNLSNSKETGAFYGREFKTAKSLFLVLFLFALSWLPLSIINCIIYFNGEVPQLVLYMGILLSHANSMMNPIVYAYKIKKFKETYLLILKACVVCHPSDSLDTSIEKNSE

Adenosine receptor A1 = target: T3, Adenosine receptor A1 (Homo sapiens, UniProt P30542); test: Displacement of [3H]-DPCPX from human adenosine A1 receptor expressed in HEK293 cell membranes measured after 90 mins
T3 sequence (P30542 whole entry): T1 sequence (whole entry)
Procedure, shortened: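 Competition binding on membranes from HEK-293 cells overexpressing human A1, A2A, A2B or A3, washed with ADA. Radioligands: [3H]-DPCPX 1 nM (A1), [3H]ZM241385 1 nM (A2A), [3H]-MRS-1754 1.6 nM (A2B), [3H]-HEMADO 2 nM (A3). Buffer was 50 mM Tris with EDTA and ADA; MgCl2 10 mM for A2A/A3; A2B at pH 6.5 with 5 mM MgCl2. Incubation 90 min at room temperature, then filtration. Nonspecific binding defined by NECA 100 μM. Ki values: mean of two experiments, triplicate points.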

[11] = target: T4, Adenosine receptor A2b (Homo sapiens) (UniProt P29275); test: Displacement of [3H]-MRS-1754 from human adenosine A2B receptor expressed in HEK293 cell membranes at 1 uM measured after 90 mins relative to control
T4 sequence (whole entry): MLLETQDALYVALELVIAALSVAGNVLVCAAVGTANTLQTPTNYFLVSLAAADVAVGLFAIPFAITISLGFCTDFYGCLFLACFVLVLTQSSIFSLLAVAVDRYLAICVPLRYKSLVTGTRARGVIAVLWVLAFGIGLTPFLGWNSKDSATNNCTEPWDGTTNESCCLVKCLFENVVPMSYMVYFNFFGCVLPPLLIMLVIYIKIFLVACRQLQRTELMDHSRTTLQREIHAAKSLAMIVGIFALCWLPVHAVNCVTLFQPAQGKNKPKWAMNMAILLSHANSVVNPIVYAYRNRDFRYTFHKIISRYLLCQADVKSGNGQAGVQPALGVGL

[12] = Oral bioavailability in Wistar rat at 10 mg/kg administered via gavage by LC/MS/MS analysis; format: ADME, organism-based; conditions: in vivo; procedure, shortened: as §1
[13] = Equilibrium aqueous solubility of the compound at pH 4 after 4 hrs; format: physicochemical; conditions: aqueous medium

Row | inhibition [1] [%] | Cmax [2] [nM] | AUC(0-t) [3] [µM·h] | Tmax [4] [h] | Drug metabolism (Liver [5]) [nmol/min/mg] | half-life [6] [h] | solubility thermodynamic at 4 h [7] [µM] | inhibition (INH) (Cytochrome P450 2C9) | AUC(0-t) [8] [µM·h] | Drug metabolism (Liver [9]) [nmol/min/mg] | inhibition [10] [%] | pKi (Adenosine receptor A1) | inhibition [11] [%] | bioavailability [12] [%] | solubility thermodynamic at 4 h [13] [µM] | SMILES | inhibition at 2 h, 30 µM (hERG (KCNH2)) [%]
1 | 46 | 1100 | 16.4 | 2.75 | < 0.04 | 5.4 | < 6 | Not Active | 12 | < 0.04 | 46 | 6.30 | 24 | 21.7 | < 6 | COc1cnc(N2CCOCC2)c2sc(NC(=O)C(C)(C)Oc3ccc(F)cc3)nc12 | < 10
2 | – | 2020 | 2.7 | 0.63 | 0.01 | 2.4 | 1840 (≈ 848 µg/mL) | – | 5.5 | 0.03 | – | 5.92 | – | 61 | 1810 (≈ 832 µg/mL) | CCN(CC)C1CCC(C)(C(=O)Nc2nc3c(OC)ccc(N4CCOCC4)c3s2)CC1 (stereo not given) | 18
3 | – | 5400 | 3.7 | 0.5 | < 0.04 | 0.6 | 139 (≈ 58.3 µg/mL) | – | 7.8 | < 0.04 | – | 5.54 | – | 63 | 111 (≈ 46.6 µg/mL) | COc1ccc(N2CCOCC2)c2sc(NC(=O)C3(C)CCC(C)(O)CC3)nc12 (stereo not given) | 26
4 | 38 | 1330 | 10.7 | 0.5 | 0.09 | 5.5 | < 6 | Not Active | 6.2 | 0.07 | 28 | 5.96 | 34 | 17 | < 6 | COc1ccc(N2CCOCC2)c2sc(NC(=O)C(C)(C)Oc3ccc(F)c(F)c3)nc12 | –
5 | 16 | 190 | 7.6 | 0.5 | 0.04 | 6.3 | < 6 | Not Active | 1.5 | 0.02 | 11 | 5.30 | 0 | 6 | < 6 | COc1ccc(N2CCOCC2)c2sc(NC(=O)C(C)(C)Oc3ccc(F)cc3)nc12 | –
